We go through 43 molecules from ChEMBL document CHEMBL3102754, “3D-QSAR study of adamantyl N-benzylbenzamides as melanogenesis inhibitors” (Bioorg Med Chem Lett, 2014).

SMILES strings stand for the structures.

The test system of this experiment is B16. The experiment can be described thus: Antimelanogenic activity in mouse B16 cells after 4 days by spectrophotometry. In kind it is functional, cell-based. Particulars: B16, 96 h. The essentials:
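Cells seeded at 2 × 10^5 cells/mL and treated in triplicate, with medium changed daily. After 4 d of culture, cells lysed in 1 N NaOH and crude extract transferred for melanin content reading.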

Turning to `COc1ccc(C(=O)NCc2ccc(O)c(O)c2)cc1`, the concentration for half-maximal inhibition (IC50) (usually the concentration that gives 50% inhibition) was 10 µM. In turn, `COc1ccc(C(=O)NCc2ccc(O)c(O)c2)c(O)c1` gave a half-inhibitory concentration (IC50) of 8 µM. The same measure for `O=C(NCCc1ccc(O)c(O)c1)c1ccc(O)c(C23CC4CC(CC(C4)C2)C3)c1`: 2.09 µM. For `COc1ccc(C(=O)NCc2ccc(O)c(O)c2)cc1C12CC3CC(CC(C3)C1)C2`, the IC50 is 2.23 µM. The result for `O=C(NCc1cc(O)ccc1O)c1ccc(O)cc1O` reads 24.2 µM; that for `O=C(NCc1ccc(O)c(O)c1)c1ccc(O)c(C23CC4CC(CC(C4)C2)C3)c1`, 2.57 µM; that for `O=C(NCc1ccc(O)cc1O)c1ccc(O)c(C23CC4CC(CC(C4)C2)C3)c1`, 0.899 µM. The molecule `COc1cc(CNC(=O)c2cc(C34CC5CC(CC(C5)C3)C4)c(O)cc2O)cc(OC)c1` showed an IC50 of 2.57 µM. The same measure for `COc1cc(CNC(=O)c2cc(C34CC5CC(CC(C5)C3)C4)c(O)cc2O)cc(OC)c1OC`: 2.94 µM; for `COc1cc(O)c(C(=O)NCCc2ccc(O)cc2)cc1C12CC3CC(CC(C3)C1)C2`: 1.92 µM; for `COc1cc(O)c(C(=O)NCCc2ccc(O)c(O)c2)cc1C12CC3CC(CC(C3)C1)C2`: 1.25 µM. Molecule `COc1ccc(CNC(=O)c2cc(C34CC5CC(CC(C5)C3)C4)c(O)cc2O)c(OC)c1` gave an IC50 of 3.69 µM. With `O=C(NCCc1ccc(O)cc1)c1cc(C23CC4CC(CC(C4)C2)C3)c(O)cc1O`, the IC50 was 1.1 µM. Turning to `COc1cc(CNC(=O)c2ccc(OC)c(C34CC5CC(CC(C5)C3)C4)c2)cc(OC)c1`, half-maximal inhibition (IC50) was put at 5.02 µM.

In turn, `COc1ccc(C(=O)NCc2ccc(O)cc2O)cc1C12CC3CC(CC(C3)C1)C2` showed an IC50 of 1.4 µM. The result for `COc1ccccc1CNC(=O)c1cc(C23CC4CC(CC(C4)C2)C3)c(O)cc1O` reads 2.31 µM. The result for `COc1ccc(CNC(=O)c2cc(C34CC5CC(CC(C5)C3)C4)c(O)cc2O)c(O)c1` reads 5.71 µM; that for `O=C(NCCc1ccc(O)c(O)c1)c1cc(C23CC4CC(CC(C4)C2)C3)c(O)cc1O`, 4.33 µM; that for `COc1ccc(CNC(=O)c2ccc(O)c(C34CC5CC(CC(C5)C3)C4)c2)cc1OC`, 3.86 µM. The result for `COc1cc(O)c(C(=O)NCc2ccc(O)c(O)c2)cc1C12CC3CC(CC(C3)C1)C2` reads 1.29 µM. On to `COc1ccc(OC)c(CNC(=O)c2ccc(O)c(C34CC5CC(CC(C5)C3)C4)c2)c1`, for which the IC50 was 5.41 µM. The result for `COc1ccc(CNC(=O)c2cc(C34CC5CC(CC(C5)C3)C4)c(O)cc2O)cc1OC` reads 3.81 µM; that for `O=C(NCc1ccc(O)c(O)c1)c1ccc(O)cc1O`, 8 µM; that for `O=C(NCCc1ccc(O)c(O)c1)c1ccc(O)cc1`, 75 µM. As to `O=C(NCc1ccc(O)c(O)c1)c1ccc(O)cc1`, inhibition was half-maximal at 55 µM (IC50). The result for `COc1ccc(C(=O)NCCc2ccc(O)c(O)c2)c(OC)c1` reads 11 µM. The result for `COc1cc(OC)c(C23CC4CC(CC(C4)C2)C3)cc1C(=O)NCCc1ccc(O)cc1` reads 1.2 µM; that for `COc1ccc(OC)c(CNC(=O)c2ccc(OC)c(C34CC5CC(CC(C5)C3)C4)c2)c1`, 3.14 µM; that for `COc1ccc(C(=O)NCCc2ccc(O)cc2)c(OC)c1`, 27 µM. The same measure for `COc1cc(CNC(=O)c2ccc(O)c(C34CC5CC(CC(C5)C3)C4)c2)cc(OC)c1`: 4.44 µM. Consider `COc1ccc(CCNC(=O)c2ccc(OC)c(C34CC5CC(CC(C5)C3)C4)c2)cc1OC`, for which the half-inhibitory concentration (IC50) was 4.5 µM. The same measure for `COc1ccc(C(=O)NCc2ccc(O)c(O)c2)c(OC)c1`: 8.99 µM. In the case of `O=C(NCc1ccc(O)c(O)c1)c1cc(C23CC4CC(CC(C4)C2)C3)c(O)cc1O`, half-maximal inhibition (IC50) required 2.5 µM.

Take `COc1ccc(C(=O)NCCc2ccc(O)cc2)c(O)c1`: it took 5 µM to reach half-maximal inhibition (IC50). The same measure for `COc1ccc(C(=O)NCCc2ccc(O)c(O)c2)cc1C12CC3CC(CC(C3)C1)C2`: 2.33 µM; for `O=C(NCc1cc(O)ccc1O)c1cc(C23CC4CC(CC(C4)C2)C3)c(O)cc1O`: 0.729 µM. Molecule `COc1ccc(C(=O)NCCc2ccc(O)c(O)c2)cc1` gave an IC50 of 23 µM. For the molecule `COc1ccc(OC)c(CNC(=O)c2cc(C34CC5CC(CC(C5)C3)C4)c(O)cc2O)c1`, the concentration for half-maximal inhibition (IC50) was 4.1 µM. The result for `O=C(NCc1ccc(O)cc1O)c1cc(C23CC4CC(CC(C4)C2)C3)c(O)cc1O` reads 1.2 µM; that for `COc1ccc(CCNC(=O)c2cc(C34CC5CC(CC(C5)C3)C4)c(O)cc2O)cc1OC`, 4.08 µM. The same measure for `COc1ccc(CNC(=O)c2ccc(OC)c(C34CC5CC(CC(C5)C3)C4)c2)cc1OC`: 5 µM; for `O=C(NCc1ccc(O)cc1)c1cc(C23CC4CC(CC(C4)C2)C3)c(O)cc1O`: 1.23 µM; for `COc1ccc(C(=O)NCCc2ccc(O)cc2)cc1C12CC3CC(CC(C3)C1)C2`: 3.41 µM.
